The record followed here is ChEMBL document CHEMBL4808192, “Synthesis and biological evaluation of novel imidazo[1,2-a]pyridine-oxadiazole hybrids as anti-proliferative agents: Study of microtubule polymerization inhibition and DNA binding” (Bioorg Med Chem, 2021).

Type in all cases: functional, cell-based
For one assay, the system named is PC-3. The assay can be described thus: Antiproliferative activity against human PC-3 cells assessed as reduction in cell viability incubated for 48 hrs by MTT assay. The settings on record: PC-3, 48 h. The method in brief: (§1)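 Cells grown in medium with 10% FBS and 1% antibiotic-antimycotic at 37 °C, passaged at 80–90% confluence with 0.25% trypsin/1 mM EDTA. Seeded at 1000–4000 cells/well and grown overnight. Medium was then replaced and compounds added at various concentrations for 48 h. MTT (0.5 mg/mL) was added for 4 h at 37 °C, formazan dissolved in DMSO and absorbance read at 570 nm. IC50 is the 50% inhibitory concentration.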

The next assay deals with DU-145. Briefly: Antiproliferative activity against human DU-145 cells assessed as reduction in cell viability incubated for 48 hrs by MTT assay. The note with it: DU-145, 48 h. An outline of the steps: as §1
Background: Formazan colour is commonly taken as a measure of viable cells.

The next assay deals with A549. The assay can be described thus: Antiproliferative activity against human A549 cells assessed as reduction in cell viability incubated for 48 hrs by MTT assay. The settings on record: A549, 48 h. The method in brief: as §1

For `Cc1cccn2cc(-c3nnc(-c4ccccc4I)o3)nc12`, the IC50 stood at 33.5 µM in the assay with PC-3, 31.5 µM in the assay with DU-145 and 33.4 µM with A549.

For `c1ccc(-c2nnc(-c3cn4ccccc4n3)o2)cc1`, the IC50 in the assay on PC-3 was 22.2 µM; with DU-145, 23.4 µM; with A549, 23.4 µM.

As to `Cc1cccn2cc(-c3nnc(-c4ccc(N(C)C)cc4)o3)nc12`, the half-maximal inhibitory concentration (IC50) with PC-3 is 11.6 µM; in the assay with DU-145, 10.8 µM; with A549, 12.3 µM.

As for `COc1ccc(-c2nnc(-c3cn4ccccc4n3)o2)cc1`, the IC50 in the assay with PC-3 stood at 13.4 µM; with DU-145 it was 12.9 µM; with A549, 11.9 µM.

`COc1ccc(-c2nnc(-c3cn4cccc(C)c4n3)o2)cc1OC`: the IC50 in the assay with PC-3 amounted to 11.5 µM; in the assay on DU-145, 11.8 µM; with A549, 10.9 µM.

On to `Cc1cc(Br)c2nc(-c3nnc(-c4ccc(Cl)cc4)o3)cn2c1`, for which the figures for the IC50 in the assay on PC-3, in the assay on DU-145 and in the assay on A549 were 42 µM, 46 µM and 43.5 µM, respectively.

On to `COc1cc(-c2nnc(-c3cn4cccc(C)c4n3)o2)cc(OC)c1OC`, for which the results for the IC50 in the assay on PC-3, in the assay with DU-145 and in the assay on A549 were 10.9 µM, 11.2 µM and 9.9 µM, respectively.

For the molecule `Cc1cc(Br)c2nc(-c3nnc(-c4ccccc4)o3)cn2c1`, the IC50 is 17.8 µM with PC-3, 18.9 µM in the assay with DU-145 and 14.5 µM in the assay on A549.

Turning to `Cc1cccn2cc(-c3nnc(-c4ccc(Br)cc4)o3)nc12`, the results for the IC50 with PC-3, in the assay with DU-145 and in the assay with A549 were 37.8 µM, 38.9 µM and 34.7 µM, respectively.

The IC50 is the midpoint of a concentration-inhibition curve.
